Reference: PubChem BioAssay
Calls of active or inactive are those of the source.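 Rule for the calls, unless noted: active = viability at or below 30% in both replicate assays; inconclusive = viability at or below 30% in just one of the two assays; inactive = the rest.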

Columns and labels:
[1] = reducers of endogenous Her2 protein level, primary screen, SKBR3 breast tumor cells, AlphaScreen, ATP viability (AID 461;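 active = Her2 level under about 52% in both replicate screens, with viability over 70% of control, limit read from the data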;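 for Her2 level: lower value means less Her2 protein in the cells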;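 for viability: percent of carrier control wells set as 100% viability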); conditions: 18-24 h, measured here: SKBR3 viability, ATP luminescence, at 10 µM
[2] = biological target: Receptor tyrosine-protein kinase erbB-2 (Homo sapiens) (UniProt P04626); test: as above; conditions: 18-24 h, at 10 µM, stronger effect = lower value
[3] = SK-BR-3 cell growth inhibitors, pilot screen, 24 h, human (AID 572;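 active = viability at or below 10% of carrier control in both of two separate runs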;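 note: compound exposure lasted between 18 and 24 h rather than exactly 24 h; 100% = carrier-treated control wells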); conditions: SK-BR-3 viability, CellTiter-Glo luminescence, at 10 µM, stronger effect = lower value
[4] = HUVEC growth inhibition – cell-based, human, primary screen (AID 575); conditions: HUVEC proliferation, CellTiter-Glo luminescence, 72 h; at 10 µM; stronger effect = lower value;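 note: 100% = median of untreated cell wells with 0.1% DMSO on each plate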
Method in brief: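 Test system: primary human umbilical vein endothelial cells. Quantity: 1250 cells/well. Compound: single 10 µM dose, 0.1% DMSO, from 5x medium stock. Timing: 72 h treatment at 37 °C. Detection: ATP-based CellTiter-Glo luminescent read. Benchmarks: vehicle and MePR control wells. Format: 384-well plates coated with collagen.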

[5] = growth inhibitors of H69AR lung tumor, primary screen, human, duplicate replicates (AID 580;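 active = viability at or under a set limit in both replicates, limit being median viability minus 3 SD, cut at about 48% in these data, passing the limit was not always enough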;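 note: 100% = mean luminescence of untreated wells and 0% = no signal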); conditions: H69AR lung tumor cells viability, ATP luminescence, 72 h; at 10 µM; stronger effect = lower value
[6] = reversal of MRP1-mediated doxorubicin resistance, pilot screen, H69AR cells, doxorubicin co-treatment (AID 601;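 active = viability loss from added drug above about 55%, and viability with drug at most 40%, in both replicates, limit read from the data, passing the limit was not always enough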); conditions: CellTiter-Glo, 72 h, at 10 µM; for differential viability (reversal): stronger effect = higher value
[7] = 384-well plate pilot, post-Golgi transport modulator project, inhibition of yeast transport mutant growth (AID 636; in the data active = inhibition above about 31%); conditions: absorbance 615 nm, about 18 h, stronger effect = higher value
[8] = growth suppression of yeast trafficking mutant, preliminary HTS, modulators of trafficking downstream of Golgi apparatus project, 1536-format plate, OD 615 nm (AID 637; in the data active = inhibition above about 30%); conditions: yeast transport mutant growth, absorbance 615 nm, 18 h; stronger effect = higher value
[9] = H69AR cells + 2 uM doxorubicin, measured here: viability with 2 uM doxorubicin, stronger effect = lower value
[10] = H69AR cells, compound alone cytotoxicity

Chain of Receptor tyrosine-protein kinase erbB-2 (Homo sapiens) (P04626 whole entry, looked up): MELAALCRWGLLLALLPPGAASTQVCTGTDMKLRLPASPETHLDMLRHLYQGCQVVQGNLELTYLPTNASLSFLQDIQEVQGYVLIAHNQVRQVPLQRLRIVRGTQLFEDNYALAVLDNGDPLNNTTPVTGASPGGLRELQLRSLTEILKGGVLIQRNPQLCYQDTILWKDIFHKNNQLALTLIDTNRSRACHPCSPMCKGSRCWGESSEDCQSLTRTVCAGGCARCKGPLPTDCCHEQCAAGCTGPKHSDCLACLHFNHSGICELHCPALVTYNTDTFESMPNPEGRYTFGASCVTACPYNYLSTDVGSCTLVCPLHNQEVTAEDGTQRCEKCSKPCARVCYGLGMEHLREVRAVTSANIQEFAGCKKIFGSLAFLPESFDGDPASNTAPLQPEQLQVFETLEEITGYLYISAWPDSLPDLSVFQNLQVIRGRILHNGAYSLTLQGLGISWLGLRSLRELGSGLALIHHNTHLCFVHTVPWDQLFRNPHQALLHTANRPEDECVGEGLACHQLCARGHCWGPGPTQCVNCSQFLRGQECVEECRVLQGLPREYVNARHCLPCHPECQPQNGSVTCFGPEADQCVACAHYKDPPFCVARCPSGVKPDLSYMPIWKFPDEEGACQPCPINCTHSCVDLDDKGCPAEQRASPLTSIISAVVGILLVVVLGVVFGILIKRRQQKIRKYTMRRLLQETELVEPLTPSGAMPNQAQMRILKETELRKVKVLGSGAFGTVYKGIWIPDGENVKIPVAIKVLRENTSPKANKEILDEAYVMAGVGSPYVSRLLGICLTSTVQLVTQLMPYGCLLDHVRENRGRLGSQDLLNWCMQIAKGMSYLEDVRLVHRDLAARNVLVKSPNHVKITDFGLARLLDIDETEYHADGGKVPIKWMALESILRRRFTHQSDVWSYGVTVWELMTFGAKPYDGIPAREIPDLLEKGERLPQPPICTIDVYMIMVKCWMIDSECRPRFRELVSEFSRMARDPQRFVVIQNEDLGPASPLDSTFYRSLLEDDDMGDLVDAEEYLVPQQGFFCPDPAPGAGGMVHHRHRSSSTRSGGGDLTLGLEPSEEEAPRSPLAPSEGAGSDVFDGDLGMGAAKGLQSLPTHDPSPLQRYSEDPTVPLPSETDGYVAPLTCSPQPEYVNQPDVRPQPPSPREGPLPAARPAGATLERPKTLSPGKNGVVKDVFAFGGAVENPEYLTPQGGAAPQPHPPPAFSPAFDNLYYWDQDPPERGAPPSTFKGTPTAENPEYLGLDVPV

Row | Compound | viability [1] [%] | Her2 level [2] | viability [3] | viability [4] | viability [5] | differential viability (reversal) ([6]; H69AR cells + 2 uM doxorubicin) | viability [6, 9] [%] | viability [6, 10] [%] | inhibition [7] | inhibition [8]
1 | O=C(Nc1ccccc1)c1cccnc1N1CCOCC1 | 94 | 80% (inactive) | 94% (inactive) | 105% (inactive) | 102% (inactive) | 18.2% (inactive) | 84.1 | 102 | -0.92% (inactive) | -2.73% (inactive)
2 | COc1cc(NC2=CC(=O)CC(C)(C)C2)cc(OC)c1 | 77 | 133% (inactive) | 77% (inactive) | 85.5% (inactive) | 96.8% (inactive) | 6.11% (inactive) | 90.6 | 96.8 | 0.26% (inactive) | -7.17% (inactive)
3 | COc1ccc(OC)c(NC(=O)C2CCN(c3cc(-c4ccccc4)nc4ncnn34)CC2)c1 | 95.5 | 76.5% (inactive) | 95.5% (inactive) | 71% (inactive) | 75.4% (inactive) | -0.75% (inactive) | 76.1 | 75.4 | -0.66% (inactive) | -0.48% (inactive)
4 | Cc1csc2nc(CSc3nc4ccccc4o3)c(Br)n12 | 84.5 | 60% (inactive) | 84.5% (inactive) | 85.6% (inactive) | 83% (inactive) | 3.21% (inactive) | 79.8 | 83 | -3.87% (inactive) | 10.5% (inactive)
5 | Cc1ccc(C)c(OCC(O)CN2C(C)CCCC2C)c1 (stereo not given) | 70 | 98% (inactive) | 70% (inactive) | 96.2% (inactive) | 83.8% (inactive) | 0.415% (inactive) | 83.4 | 83.8 | -0.53% (inactive) | -0.95% (inactive)
6 | CC(=O)C1=C(C)NC(C)=C(C(C)=O)C1c1cccs1 | 99 | 86% (inactive) | 99% (inactive) | 84.8% (inactive) | 87% (inactive) | 5.3% (inactive) | 81.7 | 87 | -2.08% (inactive) | -4% (inactive)
7 | CS(=O)(=O)N1CCCC(C(=O)NCCCN2CCc3ccccc3C2)C1 (stereo not given) | 93 | 102% (inactive) | 93% (inactive) | 102% (inactive) | 95.1% (inactive) | 7.38% (inactive) | 87.8 | 95.1 | -0.91% (inactive) | -8.89% (inactive)
8 | COc1ccccc1CC1(C)NC(=O)N(CC(=O)Nc2cc(C)on2)C1=O (stereo not given) | 106 | 86% (inactive) | 106% (inactive) | 106% (inactive) | 92.7% (inactive) | 9.12% (inactive) | 83.6 | 92.7 | -5.81% (inactive) | 4.13% (inactive)
9 | NC(=O)CSc1nnc(-c2cc3ccccc3o2)n1Cc1ccccc1 | 92.5 | 81.5% (inactive) | 92.5% (inactive) | 104% (inactive) | 90.3% (inactive) | -1.59% (inactive) | 91.8 | 90.3 | -6.05% (inactive) | 0.67% (inactive)
10 | CC1(C(=O)CSc2nc3ccccc3s2)CCC(=O)O1 (stereo not given) | 107 | 89% (inactive) | 107% (inactive) | 73.2% (inactive) | 90.1% (inactive) | 3.12% (inactive) | 87 | 90.1 | -7.4% (inactive) | -3.17% (inactive)
11 | Cc1oc(-c2ccccc2)cc1C(N)=O | 103 | 78.5% (inactive) | 103% (inactive) | 92.3% (inactive) | 100% (inactive) | 20% (inactive) | 80.3 | 100 | -0.79% (inactive) | -2.9% (inactive)
12 | O=C1CCCC2=C1C(c1ccsc1)CC(=O)N2c1ccccc1 (stereo not given) | 90.5 | 96% (inactive) | 90.5% (inactive) | 113% (inactive) | 92.4% (inactive) | -3.37% (inactive) | 95.7 | 92.4 | -3.29% (inactive) | -3.82% (inactive)
13 | CCOC(=O)C1CCN(c2nc3ccccc3nc2C(C#N)C(=O)OCCOC)CC1 (stereo not given) | 97 | 98% (inactive) | 97% (inactive) | 78.3% (inactive) | 79.4% (inactive) | 27.7% (inactive) | 51.7 | 79.4 | -6.71% (inactive) | 0.16% (inactive)
14 | COC(=O)c1sc(S(=O)(=O)Nc2ccc3cn[nH]c3c2)c(C(=O)OC)c1C | 97 | 93.5% (inactive) | 97% (inactive) | 77.6% (inactive) | 78.2% (inactive) | -12.4% (inactive) | 90.6 | 78.2 | -2.5% (inactive) | -6.55% (inactive)
15 | Cc1ccc(-n2c(Cn3cnc4ccccc43)nnc2SCC(=O)O)cc1 | 102 | 108% (inactive) | 102% (inactive) | 94.3% (inactive) | 97.7% (inactive) | 5.34% (inactive) | 92.3 | 97.7 | -4.13% (inactive) | 24.3% (inactive)
16 | CCCC(=O)OCCn1c(Br)nc2c1c(=O)[nH]c(=O)n2C | 98.5 | 86.5% (inactive) | 98.5% (inactive) | 89.4% (inactive) | 93.5% (inactive) | 5.21% (inactive) | 88.2 | 93.5 | -1.47% (inactive) | 1.45% (inactive)

Row | Compound | viability [1] [%] | Her2 level [2] | viability [3] | viability [4] | viability [5] | differential viability (reversal) ([6]; H69AR cells + 2 uM doxorubicin) | viability [6, 9] [%] | viability [6, 10] [%] | inhibition [7] | inhibition [8]
17 | O=c1cc(-c2ccc(Cl)cc2)[nH][nH]1 | 108 | 84% (inactive) | 108% (inactive) | 93.5% (inactive) | 91.6% (inactive) | 5.75% (inactive) | 85.9 | 91.6 | -7.84% (inactive) | 1% (inactive)
18 | CCCC(=O)N(Cc1cc2ccccc2[nH]c1=O)c1ccccc1OC | 97 | 94.5% (inactive) | 97% (inactive) | 105% (inactive) | 105% (inactive) | 5.2% (inactive) | 99.5 | 105 | -0.26% (inactive) | 12.3% (inactive)
19 | COc1cc2c(cc1NC(=O)CN1CCN(S(=O)(=O)c3ccc(F)cc3)CC1)oc1ccccc12 | 93.5 | 105% (inactive) | 93.5% (inactive) | 66.4% (inactive) | 95.7% (inactive) | 1.29% (inactive) | 94.4 | 95.7 | -2.37% (inactive) | 3.33% (inactive)
20 | CCn1c(CC(=O)Nc2cccc(OC)c2)nnc1SCC(=O)Nc1nccs1 | 98 | 102% (inactive) | 98% (inactive) | 94.5% (inactive) | 101% (inactive) | 4.37% (inactive) | 97 | 101 | -7.6% (inactive) | -2.26% (inactive)
21 | COc1ccc(-n2ncc3c(NCc4ccccn4)ncnc32)cc1 | 98.5 | 97.5% (inactive) | 98.5% (inactive) | 102% (inactive) | 90.5% (inactive) | 3.51% (inactive) | 87 | 90.5 | -1.97% (inactive) | 4.19% (inactive)
22 | CCSc1nc(C)nc2c1oc1ccccc12 | 78.5 | 82% (inactive) | 78.5% (inactive) | 92.6% (inactive) | 97.7% (inactive) | 10% (inactive) | 87.7 | 97.7 | -4.67% (inactive) | -5.74% (inactive)
23 | COC(=O)c1c(-c2cccs2)csc1NC(=O)CN1CCOCC1 | 103 | 98.5% (inactive) | 103% (inactive) | 86.6% (inactive) | 82.1% (inactive) | 0.685% (inactive) | 81.4 | 82.1 | -0.13% (inactive) | -1.13% (inactive)
24 | CCCCc1ccc(NC(=O)N[C@H](C(=O)O)C(C)CC)cc1 (stereo not given in full) | 112 | 82% (inactive) | 112% (inactive) | 79.5% (inactive) | 99.7% (inactive) | 8.86% (inactive) | 90.8 | 99.7 | -5.92% (inactive) | -2.38% (inactive)
25 | Cn1c(=O)c2c(ncn2CC(O)CNc2ccc(Cl)cc2)n(C)c1=O (stereo not given) | 91 | 103% (inactive) | 91% (inactive) | 79.6% (inactive) | 89.9% (inactive) | 0.365% (inactive) | 89.5 | 89.9 | -0.53% (inactive) | -5.71% (inactive)
26 | C=CCn1c(=O)/c(=C/c2ccc(O)cc2)s/c1=C(/C#N)c1nnc2n1CCCCC2 | 93.5 | 103% (inactive) | 93.5% (inactive) | 83.4% (inactive) | 85.5% (inactive) | 8.51% (inactive) | 77 | 85.5 | -5.27% (inactive) | -2.83% (inactive)
27 | COCCN1C(=O)C(=O)/C(=C(/O)c2cccc(OC)c2)C1c1ccncc1 (stereo not given) | 99 | 104% (inactive) | 99% (inactive) | 101% (inactive) | 93% (inactive) | -3.51% (inactive) | 96.5 | 93 | -0.26% (inactive) | 3.64% (inactive)
28 | c1ccc(-n2cnc3cc(NCc4ccccn4)ccc32)cc1 | 109 | 90.5% (inactive) | 109% (inactive) | 102% (inactive) | 86.4% (inactive) | 2.47% (inactive) | 84 | 86.4 | -5.27% (inactive) | 2.7% (inactive)
29 | Cc1ccccc1CS(=O)(=O)Cc1ccc(C(=O)NCCCN2CCOCC2)o1 | 77 | 97% (inactive) | 77% (inactive) | 104% (inactive) | 98.2% (inactive) | 3.12% (inactive) | 95.1 | 98.2 | -0.39% (inactive) | -6.13% (inactive)
30 | CC(C)Oc1ccc(N2CC(C(=O)Nc3ccccc3F)CC2=O)cc1 (stereo not given) | 101 | 122% (inactive) | 101% (inactive) | 92.6% (inactive) | 97.6% (inactive) | 8.51% (inactive) | 89.1 | 97.6 | -1.17% (inactive) | -10.3% (inactive)
31 | CC(=O)Nc1ccc(Cl)c(C(N)=O)c1 | 110 | 108% (inactive) | 110% (inactive) | 97.1% (inactive) | 95.3% (inactive) | 8.55% (inactive) | 86.8 | 95.3 | -3.68% (inactive) | 6.07% (inactive)
32 | c1ccc(CCn2nnnc2CN2CCN(C3CCCC3)CC2)cc1 | 97.5 | 95% (inactive) | 97.5% (inactive) | 109% (inactive) | 107% (inactive) | 19.1% (inactive) | 87.5 | 107 | 2.03% (inactive) | -6.51% (inactive)
